Consider three compounds from PMC4306503 (Bioconjugate Chemistry, 2014).

Series [1] concerns the target reduced folate carrier (RFC). The conditions noted are these: low affinity folate carrier RFC; cited from earlier work.
Another series deals with folate receptor (FR). To be noted: high affinity FR, 1:1 stoichiometry; cited from earlier work.
For series [2] the following is noted: at 300 K; cited from earlier work.
A further series concerns KB (FR+) cells. The series can be described thus: MTT cell viability assay, KB cells. The conditions noted are these: 100 μM (highest concentration), 24 h incubation. Type of series: cell-based, human. Put shortly:
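KB cells kept in RPMI-1640 (25 mM HEPES, 2 mM L-glutamine, 15% fetal calf serum, penicillin/streptomycin) and seeded at 25 000 per well overnight. Unlabelled test conjugate added in triplicate at final 0–100 μM for 24 h in the dark. Cells then DPBS-washed thrice and given MTT (5 mg/mL solution) for 3 h. Formazan was dissolved in DMSO and read at 540 nm. Viability is expressed as percent of untreated-control absorbance.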
In general terms: Formazan colour is commonly taken as a measure of viable cells.

Series [3] can be described thus: Solubility in water after HPLC purification. Type of series: physicochemical. To be noted: after cleavage from solid support and reverse-phase HPLC purification.
Series [4] addresses folate binding protein (FBP) (Bos taurus, UniProt P02702). The series can be described thus: Hyperpolarized 129Xe NMR with folate binding protein. To be noted: 30 μM FBP, 30 and 60 μM biosensor, acetate buffer pH 5.0 with and without 10% glycerol, incubated 30 min.

*1 amine or outer side, *2 acyl side, *3 side chain or, on linkers, in order; H or OH if unused. Where a SMILES comes first, the peptide text is derived from it. Side-chain parts run from the residue outwards. [ ]: non-standard residue; d: D form. The star is where a group is joined. X1 = COc1cc2c3cc1OCCOc1cc4c(cc1OC)Cc1cc5c(OC)cc1Cc1cc(c(OCc6cn(CCC(=O)*)nn6)cc1C4)OCCOc1cc(c(cc1OC)Cc1cc(c(OC)cc1C3)OCCO5)C2; Pteroyl = Nc1nc2ncc(CNc3ccc(C(=O)*)cc3)nc2c(=O)[nH]1; γGlu = O=C(O)[C@H](CCC(=O)[*:2])N[*:1]; AEEEA = NCCOCCOCCOCC(=O)O; StBu = CC(C)(C)S*

Sequence of folate binding protein (FBP) (P02702 20-241): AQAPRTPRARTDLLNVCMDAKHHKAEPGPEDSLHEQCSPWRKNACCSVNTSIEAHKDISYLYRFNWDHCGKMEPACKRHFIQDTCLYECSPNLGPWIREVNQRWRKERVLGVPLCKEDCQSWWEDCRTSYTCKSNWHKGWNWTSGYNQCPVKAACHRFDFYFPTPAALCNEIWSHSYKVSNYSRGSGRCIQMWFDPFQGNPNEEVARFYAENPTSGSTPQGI

As to `CN1c2c(nc(N)[nH]c2=O)NCC1CNc1ccc(C(=O)N[C@@H](CCC(=O)O)C(=O)O)cc1` (stereo partly drawn) [5-methyltetrahydrofolate, 5-methyl tetrahydrofolate], in series [1], the dissociation constant entry is listed as “micromolar”. The Kd on folate receptor (FR) is 0.1 to 1 nM.

On to `[Xe]` [129Xe], for which the water solubility in series [2] is recorded as 4.2 mM atm^–1.

In the case of `COc1cc2c3cc1OCCOc1cc4c(cc1OC)Cc1cc5c(OC)cc1Cc1cc(c(OCc6cn(CCC(=O)N[C@@H](CCCCNC(=O)CC[C@H](NC(=O)c7ccc(NCc8cnc9nc(N)[nH]c(=O)c9n8)cc7)C(=O)O)C(=O)N[C@@H](CCCCN)C(=O)N[C@@H](CCCNC(=N)N)C(=O)N[C@@H](CCCCN)C(=O)N[C@@H](CCCNC(=N)N)C(=O)N[C@@H](CCCCN)C(=O)NCCOCCOCCOCC(=O)N[C@@H](CCCNC(=N)N)C(=O)N[C@@H](CCCCN)C(=O)N[C@@H](CSSC(C)(C)C)C(=O)N[C@@H](CCCNC(=N)N)C(N)=O)nn6)cc1C4)OCCOc1cc(c(cc1OC)Cc1cc(c(OC)cc1C3)OCCO5)C2` [compound 24] (X1-K([γGlu-Pteroyl])KRKRK[AEEEA]RKC(StBu)R-NH2), in the series with KB (FR+) cells, the “viability (maximum toxicity)” value amounted to 23%. For the same compound, the solubility in water entry in series [3] is reported as “readily soluble in water”. The “protein bound 129Xe NMR signal” value in series [4] is listed as “no observable protein bound signal”.

By Kd is commonly meant the constant that tells how readily two partners part at equilibrium.
